Drawing on ChEMBL document CHEMBL1150666, “Antioxidant and free-radical scavenging activity of constituents of the leaves of Tachigalia paniculata” (J Nat Prod, 2002), this text covers IC50 and Activity for eleven compounds.

The target in data set [1] is Xanthine dehydrogenase/oxidase (Homo sapiens, UniProt P47989). The data set is described as follows: Inhibition of xanthine oxidase-mediated formation of uric acid by spectrophotometry. An outline of the steps: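 Xanthine 100 μM in 0.1 M phosphate buffer pH 7.8 with 0.04 units/mL XOD, incubated 10 min at room temperature. Compounds added at several concentrations before enzyme; IC50 from regression lines.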
Xanthine dehydrogenase/oxidase, sequence (P47989 whole entry): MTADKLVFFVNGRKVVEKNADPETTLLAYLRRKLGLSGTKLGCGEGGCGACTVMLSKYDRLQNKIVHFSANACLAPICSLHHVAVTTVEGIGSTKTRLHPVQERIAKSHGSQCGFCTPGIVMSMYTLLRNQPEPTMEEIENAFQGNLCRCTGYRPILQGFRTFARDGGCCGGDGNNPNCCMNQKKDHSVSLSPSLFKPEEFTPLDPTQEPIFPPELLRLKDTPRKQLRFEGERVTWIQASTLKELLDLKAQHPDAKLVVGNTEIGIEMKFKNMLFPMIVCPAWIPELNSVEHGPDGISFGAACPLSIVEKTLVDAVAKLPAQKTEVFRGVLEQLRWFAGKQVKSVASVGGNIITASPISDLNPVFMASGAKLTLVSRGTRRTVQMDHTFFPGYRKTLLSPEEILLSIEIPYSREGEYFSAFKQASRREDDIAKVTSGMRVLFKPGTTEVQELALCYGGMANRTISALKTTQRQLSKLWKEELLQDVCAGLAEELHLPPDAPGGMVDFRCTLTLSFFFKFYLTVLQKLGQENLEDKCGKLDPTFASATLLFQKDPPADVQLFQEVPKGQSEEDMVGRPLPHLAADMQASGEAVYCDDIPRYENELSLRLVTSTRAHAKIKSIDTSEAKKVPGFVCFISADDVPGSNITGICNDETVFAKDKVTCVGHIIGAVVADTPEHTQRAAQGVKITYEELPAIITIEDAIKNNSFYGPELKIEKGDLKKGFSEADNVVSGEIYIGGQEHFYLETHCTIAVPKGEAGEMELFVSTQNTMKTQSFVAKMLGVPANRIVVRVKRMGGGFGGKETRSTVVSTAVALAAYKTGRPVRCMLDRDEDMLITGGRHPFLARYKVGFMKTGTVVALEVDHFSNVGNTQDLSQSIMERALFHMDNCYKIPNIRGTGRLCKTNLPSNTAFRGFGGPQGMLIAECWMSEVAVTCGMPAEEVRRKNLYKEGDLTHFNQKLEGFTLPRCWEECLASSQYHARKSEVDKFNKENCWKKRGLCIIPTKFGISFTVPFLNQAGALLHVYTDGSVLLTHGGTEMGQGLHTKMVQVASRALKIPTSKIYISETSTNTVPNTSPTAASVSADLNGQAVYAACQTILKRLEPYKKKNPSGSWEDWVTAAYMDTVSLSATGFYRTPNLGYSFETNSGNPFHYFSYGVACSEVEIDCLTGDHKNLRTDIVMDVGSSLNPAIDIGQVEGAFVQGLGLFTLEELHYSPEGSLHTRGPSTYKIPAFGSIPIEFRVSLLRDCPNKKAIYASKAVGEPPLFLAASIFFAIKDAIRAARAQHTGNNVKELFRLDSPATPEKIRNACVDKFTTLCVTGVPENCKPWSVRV

A short description of data set [2]: ABTS radical scavenging activity assessed as Trolox equivalent antioxidant capacity at 1 mM by spectrophotometry. In kind it is physicochemical. The note with it: 1000 µM. Summed up:
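ABTS radical cation made from 7 mM ABTS with 2.45 mM potassium persulfate, kept dark at room temperature 12 h. Diluted in PBS pH 7.4 to A734 0.70 and equilibrated at 30 °C. Methanol sample solutions (0.3–2 mM) were added to diluted ABTS. Percent inhibition at 734 nm versus methanol blank, plotted against concentration relative to Trolox; three determinations.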

Consider `C[C@@H]1O[C@@H](OC[C@H]2O[C@@H](Oc3cc(O)c4c(=O)c(O)c(-c5cc(O)c(O)c(O)c5)oc4c3)[C@H](O)[C@@H](O)[C@@H]2O)[C@H](O)[C@H](O)[C@H]1O`, for which the IC50 (as a rule, the concentration at which inhibition is half-maximal) in data set [1] came out at 6.13 µM. Further, the Activity in data set [2] was 1.42 mM.

On to `O=c1c(O)c(-c2cc(O)c(O)c(O)c2)oc2cc(O[C@@H]3O[C@H](CO[C@@H]4O[C@H](CO)[C@@H](O)[C@H](O)[C@H]4O)[C@@H](O)[C@H](O)[C@H]3O)cc(O)c12`, for which it took 6.52 µM to reach half-maximal inhibition in data set [1] (IC50). In addition, the Activity in data set [2] was 1.62 mM.

`O=c1c(O[C@@H]2O[C@H](CO)C(O)[C@H](O)[C@H]2O)c(-c2ccc(O)c(O)c2)oc2cc(O)cc(O)c12` (single isomer, unassigned) [ISOQUERCETIN] registered an IC50 in data set [1] of 26.3 µM. Besides, the Activity in data set [2] is reported as 1.1 mM.

Turning to `O=C/C=C/c1ccc(O)c(O)c1` [CAFFEOYL ALDEHYDE], in data set [1], the midpoint of inhibition, the IC50, lay at 31.5 µM. The Activity in data set [2] is recorded as 0.713 mM.

For the compound `COC(=O)c1cc(O)c(O)c(O)c1` [GALLIC ACID METHYL ESTER], the IC50 in data set [1] is 15.5 µM. Besides, the Activity in data set [2] was 1.154 mM.

Regarding `O=c1c(O[C@@H]2O[C@H](CO)[C@@H](O)[C@H](O)[C@H]2O)c(-c2ccc(O)c(O)c2)oc2cc(O)cc(O)c12` [ISOQUERCETIN], the IC50 in data set [1] is more than 50 µM. In data set [2], the Activity is given as 0.757 mM.

In the case of `COc1ccc(C=O)cc1O` [ISOVANILLIN], the half-maximal inhibitory concentration (IC50) in data set [1] is more than 50 µM. In addition, the Activity in data set [2] came out at 0.144 mM.

With `COC(=O)c1ccc(O)c(O)c1` [METHYL PROTOCATECHUATE], the 50% inhibitory concentration (IC50) in data set [1] turned out to be 29.6 µM. Moreover, the Activity in data set [2] was found to be 0.855 mM.

`COC(=O)c1ccc(O)cc1` [METHYLPARABEN] gave an IC50 in data set [1] of more than 50 µM. The Activity in data set [2] came to 0.147 mM.

On to `O=c1c(O)c(-c2ccc(O)c(O)c2)oc2cc(O)cc(O)c12` [QUERCETIN], for which the Activity in data set [2] is given as 2.6 mM.

In data set [1], `C[C@@H]1O[C@@H](Oc2c(-c3ccc(O)c(O)c3)oc3cc(O)cc(O)c3c2=O)[C@H](O)[C@H](O)[C@H]1O` [QUERCITRIN] had an IC50 of 14.7 µM. For the same compound, the Activity in data set [2] is 0.854 mM.
